In PubChem BioAssay AID623921 (The Scripps Research Institute Molecular Screening Center, 2012):
“And” between values parts separate entries of the source, which are not always exact repeats. Equal entries are not always repeated. The source made the active and inactive calls.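 Rule for the calls: active = remaining nuclease activity at or below 52% of the solvent-only control; inactive = the rest.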

Target: RecBCD enzyme subunit RecC (Escherichia coli (strain K12)) + RecBCD enzyme subunit RecB (Escherichia coli (strain K12)) (UniProt P07648+P08394)
Sequence (P07648 whole entry, looked up): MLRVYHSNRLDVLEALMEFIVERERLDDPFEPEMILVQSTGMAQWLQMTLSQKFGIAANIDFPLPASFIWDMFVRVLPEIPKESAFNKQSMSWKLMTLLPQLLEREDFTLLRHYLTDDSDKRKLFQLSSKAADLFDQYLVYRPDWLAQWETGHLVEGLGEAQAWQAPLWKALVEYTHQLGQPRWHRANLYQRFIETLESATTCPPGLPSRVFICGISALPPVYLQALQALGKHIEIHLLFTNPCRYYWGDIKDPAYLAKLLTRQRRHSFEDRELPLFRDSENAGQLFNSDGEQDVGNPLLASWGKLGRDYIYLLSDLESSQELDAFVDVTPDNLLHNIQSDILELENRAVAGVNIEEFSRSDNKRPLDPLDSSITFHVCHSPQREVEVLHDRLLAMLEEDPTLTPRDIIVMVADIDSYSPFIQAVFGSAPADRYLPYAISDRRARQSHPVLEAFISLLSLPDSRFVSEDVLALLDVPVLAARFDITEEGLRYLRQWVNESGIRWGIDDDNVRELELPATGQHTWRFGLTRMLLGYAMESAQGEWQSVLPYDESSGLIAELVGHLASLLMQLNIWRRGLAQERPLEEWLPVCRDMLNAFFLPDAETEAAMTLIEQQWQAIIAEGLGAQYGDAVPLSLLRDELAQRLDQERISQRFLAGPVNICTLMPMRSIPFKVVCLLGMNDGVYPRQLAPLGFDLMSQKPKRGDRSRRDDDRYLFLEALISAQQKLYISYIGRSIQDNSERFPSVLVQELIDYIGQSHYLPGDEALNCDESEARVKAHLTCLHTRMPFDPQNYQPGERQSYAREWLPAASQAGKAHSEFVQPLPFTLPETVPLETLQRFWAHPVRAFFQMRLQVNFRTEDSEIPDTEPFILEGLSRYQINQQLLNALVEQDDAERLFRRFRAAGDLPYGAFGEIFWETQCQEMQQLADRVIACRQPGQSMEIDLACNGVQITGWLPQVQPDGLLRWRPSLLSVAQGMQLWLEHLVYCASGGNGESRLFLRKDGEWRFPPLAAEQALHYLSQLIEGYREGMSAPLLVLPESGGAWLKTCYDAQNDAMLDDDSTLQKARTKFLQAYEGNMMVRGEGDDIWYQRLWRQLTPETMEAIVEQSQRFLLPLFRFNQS
Sequence (P08394 whole entry, looked up): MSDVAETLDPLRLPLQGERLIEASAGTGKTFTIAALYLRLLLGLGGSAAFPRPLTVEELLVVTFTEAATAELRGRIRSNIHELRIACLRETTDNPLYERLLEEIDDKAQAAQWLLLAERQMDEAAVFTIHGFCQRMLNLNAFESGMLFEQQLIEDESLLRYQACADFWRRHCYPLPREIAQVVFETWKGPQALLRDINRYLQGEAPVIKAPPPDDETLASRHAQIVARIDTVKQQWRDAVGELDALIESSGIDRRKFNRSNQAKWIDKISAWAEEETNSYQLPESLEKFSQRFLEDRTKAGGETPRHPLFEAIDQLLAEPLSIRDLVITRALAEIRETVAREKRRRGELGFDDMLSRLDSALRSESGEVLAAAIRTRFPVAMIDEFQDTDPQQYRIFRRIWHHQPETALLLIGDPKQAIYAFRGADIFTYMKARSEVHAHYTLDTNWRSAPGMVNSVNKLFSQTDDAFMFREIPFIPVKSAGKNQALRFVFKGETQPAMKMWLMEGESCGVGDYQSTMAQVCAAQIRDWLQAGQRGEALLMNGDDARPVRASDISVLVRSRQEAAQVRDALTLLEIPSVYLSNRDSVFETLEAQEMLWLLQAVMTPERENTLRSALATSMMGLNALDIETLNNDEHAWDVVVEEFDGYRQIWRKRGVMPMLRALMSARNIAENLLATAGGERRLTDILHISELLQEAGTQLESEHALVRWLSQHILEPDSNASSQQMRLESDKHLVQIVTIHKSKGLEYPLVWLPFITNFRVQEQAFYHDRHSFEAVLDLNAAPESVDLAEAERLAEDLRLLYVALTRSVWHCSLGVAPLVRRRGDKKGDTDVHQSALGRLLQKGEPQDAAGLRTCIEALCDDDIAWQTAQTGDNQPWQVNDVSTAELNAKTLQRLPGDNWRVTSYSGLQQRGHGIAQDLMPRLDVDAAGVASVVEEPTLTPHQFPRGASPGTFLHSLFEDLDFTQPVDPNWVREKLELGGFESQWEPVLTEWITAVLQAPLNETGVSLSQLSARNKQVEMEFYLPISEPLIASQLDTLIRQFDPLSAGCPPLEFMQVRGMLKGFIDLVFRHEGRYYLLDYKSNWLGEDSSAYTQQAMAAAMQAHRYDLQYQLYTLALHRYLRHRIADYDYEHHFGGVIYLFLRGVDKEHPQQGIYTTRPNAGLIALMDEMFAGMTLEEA
Assay: RecBCD dsDNA exonuclease activity remaining – biochemical, radioactivity readout, 100 µM single dose, counter-screen for AddAB inhibitor project, late-stage follow-up (AID 623921)
Details: purified RecBCD, [3H] dsDNA nuclease, TCA-soluble radioactivity; at 100 µM; active compounds read low
Procedure, shortened: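 Test system – purified E. coli RecBCD helicase-nuclease enzyme · Benchmarks – DMSO reactions and no-enzyme background · Dosing – 100 µM single dose, 5% DMSO · Detection – scintillation counting of acid-soluble tritium after TCA precipitation · Evaluation – remaining nuclease activity as % of DMSO reactions, background-subtracted · Schedule – enzyme-compound mix on ice, 20 min reaction at 37 °C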

Row | remaining enzyme activity | Structure (SMILES)
1 | 4% | CCn1cc(C(=O)O)c(=O)c2cnc(N3CCN(C(=S)Nc4ccc5c(c4)OCO5)CC3)nc21
2 | 83% (inactive) | CCn1cc(C(=O)O)c(=O)c2cnc(N3CCN(C(=O)Nc4ccccc4)CC3)nc21
3 | 26% | CCn1cc(C(=O)O)c(=O)c2cnc(N3CCN(C(=S)Nc4ccccc4OC)CC3)nc21
4 | 84% (inactive) | CCn1cc(C(=O)O)c(=O)c2cnc(N3CCN(C(=S)NC(=O)c4ccco4)CC3)nc21
5 | 7% | CCn1cc(C(=O)O)c(=O)c2cnc(N3CCN(C(=S)NCc4ccccc4)CC3)nc21
6 | 1% | CCn1cc(C(=O)O)c(=O)c2cnc(N3CCN(C(=S)NC(C)c4ccccc4)CC3)nc21 (stereo not drawn)
7 | 23% | CCn1cc(C(=O)O)c(=O)c2cnc(N3CCN(C(=S)Nc4ccccc4)CC3)nc21
8 | 11% | CCn1cc(C(=O)O)c(=O)c2cnc(N3CCN(C(=S)NC(=O)c4cccc(C)c4)CC3)nc21
9 | 28% | CCn1cc(C(=O)O)c(=O)c2cnc(N3CCN(C(=S)Nc4ccccc4Cl)CC3)nc21
10 | -1% | CCn1cc(C(=O)O)c(=O)c2cnc(N3CCN(C(=S)Nc4ccc(Cl)cc4)CC3)nc21
11 | 110% (inactive) | CCn1cc(C(=O)O)c(=O)c2cnc(N3CCNCC3)nc21
12 | -2% | CCn1cc(C(=O)O)c(=O)c2cnc(N3CCN(C(=S)Nc4cccc(C(F)(F)F)c4)CC3)nc21
13 | 35% | CCn1cc(C(=O)O)c(=O)c2cnc(N3CCN(C(=S)NC)CC3)nc21
14 | 19% | CCn1cc(C(=O)O)c(=O)c2cnc(N3CCN(C(=S)Nc4ccc(F)cc4)CC3)nc21
15 | 31% | CCn1cc(C(=O)O)c(=O)c2cnc(N3CCN(C(=S)Nc4ccccc4F)CC3)nc21
16 | 30% | CCn1cc(C(=O)O)c(=O)c2cnc(N3CCN(C(=S)Nc4ccccc4C(F)(F)F)CC3)nc21
17 | 40% | CCn1cc(C(=O)O)c(=O)c2cnc(N3CCN(C(=S)Nc4ccccc4C)CC3)nc21
18 | 63% (inactive) | C=CCNC(=S)N1CCN(c2ncc3c(=O)c(C(=O)O)cn(CC)c3n2)CC1
19 | 58% (inactive) | CCn1cc(C(=O)O)c(=O)c2cnc(N3CCN(C(=S)NC(=O)c4ccccc4Cl)CC3)nc21
20 | 1% | CCn1cc(C(=O)O)c(=O)c2cnc(N3CCN(C(=S)NC4CC5CCC4C5)CC3)nc21 (stereo not drawn)
21 | 40% | CCn1cc(C(=O)O)c(=O)c2cnc(N3CCN(C(=S)NC(=O)c4cccnc4)CC3)nc21

Second part, the molecule before the results:

Row | Structure (SMILES) | remaining enzyme activity
22 | NC(=O)c1c(NC(=O)c2cnccn2)sc2c1CCCC2 | 85% (inactive)
23 | COC(=O)c1c(-c2cccc(C)c2)csc1NC(=O)c1cnccn1 | 88% (inactive)
24 | CCn1cc(C(=O)O)c(=O)c2cc(F)c(N3CCN(C(=S)Nc4ccccc4C(F)(F)F)CC3)cc21 | 45%
25 | Cc1ccc(C(=O)Nc2sc3c(c2C#N)CCCCC3)o1 | 106% (inactive)
26 | Cc1sc(NC(=O)c2cnccn2)c(C(=O)OC(C)C)c1-c1ccccc1 | 44%
27 | N#Cc1c(NC(=O)c2cc(-c3ccccc3)on2)sc2c1CCCC2 | 34%
28 | CC1CCc2c(sc(NC(=O)c3cnccn3)c2C#N)C1 (stereo not drawn) | 83% (inactive)
29 | N#Cc1c(NC(=O)c2ccco2)sc2c1CCC2 | 41%
30 | Nc1c(NC(=O)c2ccc([N+](=O)[O-])o2)sc2c1CCCC2 | 98% (inactive)
31 | N#Cc1c(NC(=O)c2cnccn2)sc2c1CCCCCC2 | 71% (inactive)
32 | CC1CCc2c(sc(NC(=O)c3ccc([N+](=O)[O-])o3)c2N)C1 (stereo not drawn) | 110% (inactive)
33 | Cc1ccc(C(=O)Nc2sc3c(c2C#N)CCC3)o1 | 84% (inactive)
34 | CC1(C)Cc2c(sc(NC(=O)c3ccco3)c2C#N)CO1 | 90% (inactive)
35 | N#Cc1c(NC(=O)c2cccc(F)c2)sc2c1CCCC2 | 110% (inactive)
36 | CC1CCc2c(sc(NC(=O)c3cccs3)c2C#N)C1 (stereo not drawn) | 89% (inactive)
37 | N#Cc1c(NC(=O)c2ccccc2)sc2c1CCC2 | 94% (inactive)

Row | Structure (SMILES) | remaining enzyme activity
38 | COC(=O)c1c(-c2ccccc2)csc1NC(=O)c1cnccn1 | 28%
39 | CNC(=O)c1c(NC(=O)c2nc(SCc3ccccc3)ncc2Cl)sc2c1CCCC2 | 26%
40 | N#Cc1c(NC(=O)c2ccc([N+](=O)[O-])o2)sc2c1CCCC2 | 110% (inactive)
41 | COC(=O)c1c(NC(=O)c2cnccn2)sc2c1CCCC2 | 78% (inactive)
42 | N#Cc1c(NC(=O)c2ccc(-c3ccccc3[N+](=O)[O-])o2)sc2c1CCCC2 | 120% (inactive)
43 | CCn1cc(C(=O)O)c(=O)c2cnc(N3CCN(C(=S)Nc4ccc5c(c4)OCCO5)CC3)nc21 | 34%
44 | CCC(C)(C)C1CCc2c(sc(NC(=O)c3cnccn3)c2C#N)C1 (stereo not drawn) | 85% (inactive)
45 | CSc1ncc(Cl)c(C(=O)Nc2sc3c(c2C(=O)NC2CCS(=O)(=O)C2)CCC(C)C3)n1 (stereo not drawn) | 76% (inactive)
46 | Cn1nccc1C(=O)Nc1sc2c(c1C#N)CCCC2 | 71% (inactive)
47 | CC1CCc2c(sc(NC(=O)c3ccc([N+](=O)[O-])o3)c2C#N)C1 (stereo not drawn) | 110% (inactive)
48 | CSc1ncc(Cl)c(C(=O)Nc2sc3c(c2C#N)CCC(C)C3)n1 (stereo not drawn) | 88% (inactive)
49 | Cc1sc(NC(=O)c2ccc(Br)o2)c(C#N)c1C | 51%
50 | N#Cc1c(NC(=O)C2CC=CCC2C(=O)O)sc2c1CCC2 (stereo not drawn) | 77% (inactive)
51 | N#Cc1c(NC(=O)c2ccccc2C(=O)O)sc2c1CCCC2 | 110% (inactive)
52 | N#Cc1c(NC(=O)c2cnccn2)sc2c1CCCC2 | 21% and 30%
53 | CCn1cc(C(=O)O)c(=O)c2cc(F)c(N3CCN(C(=S)Nc4cccc(C(F)(F)F)c4)CC3)cc21 | 12%
